Data published in ChEMBL document CHEMBL4834396, “Molecular Recognition and Imaging of Human Telomeric G-Quadruplex DNA in Live Cells: A Systematic Advancement of Thiazole Orange Scaffold To Enhance Binding Specificity and Inhibition of Gene Expression” (J Med Chem, 2021).
The source made the active and inactive calls. The rule behind the calls is not given here.

What was measured:
Quadruplex DNA [1] = experiment: Binding affinity to wild type telomeric Htg24 G-quadruplex DNA (unknown origin) assessed as antiparallel structure at 5 uM under pH condition 7.4 with 60 mM K+ ion by CD spectra analysis; type: nucleic-acid assay
Method in brief: (§1)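 CD spectra recorded on G4-DNA and ligand, each at 5 μM, in 10 mM Tris-HCl, pH 7.4, with 60 mM KCl. Scan range 220–340 nm in a 1 mm quartz cuvette, 1 nm bandwidth and step, 0.5 s/point. Each spectrum is the average of three scans.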

Quadruplex DNA [2] = experiment: Binding affinity to G4 quadruplex DNA in human HeLa cells assessed as BG4 foci formation at 10 to 20 uM; type: cell-based; settings: dose 10-20 µM
MCF7 = experiment: Antiproliferative activity against human MCF7 cells assessed as reduction in cell viability […] by MTT assay; type: functional, cell-based
U-87 MG = experiment: Antiproliferative activity against human U87 cells assessed as reduction in cell viability […] by MTT assay; type: functional, cell-based, U-87MG ATCC
[3] = test system: Quadruplex DNA [UNDEFINED MUTATION]; experiment: Effect on confirmation of telomeric Htg24 G-quadruplex DNA G16T mutant (unknown origin) assessed as parallel topology at 5 uM at pH 7.4 by circular dichroism analysis; type: nucleic-acid assay; settings: Homo sapiens; method in brief: as §1
[4] = test system: Quadruplex DNA [UNDEFINED MUTATION]; experiment: Binding affinity to telomeric Htg24 G-quadruplex DNA A14G mutant (unknown origin) assessed as negative fluorescence signal at 5 uM under pH condition 7.4 by fluorescence titration analysis; type: nucleic-acid assay; settings: Homo sapiens
Method in brief: (§2)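 Ligand 5 μM mixed with wild-type or point-mutant Htg24 in Tris-HCl buffer with 60 mM KCl; signal change calculated as (F mutant − F wild type)/F wild type.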

[5] = test system: Quadruplex DNA [UNDEFINED MUTATION]; experiment: Binding affinity to telomeric Htg24 G-quadruplex DNA G21A mutant (unknown origin) assessed as strong fluorescence signal at 5 uM under pH condition 7.4 by fluorescence titration analysis; type: nucleic-acid assay; settings: Homo sapiens; method in brief: as §2
[6] = test system: Quadruplex DNA [UNDEFINED MUTATION]; experiment: Binding affinity to telomeric Htg24 G-quadruplex DNA G15C mutant (unknown origin) assessed as fluorescence signal at 5 uM under pH condition 7.4 by fluorescence titration analysis; type: nucleic-acid assay; settings: Homo sapiens

Activity (Quadruplex DNA [1]): Active
IC50 (MCF7): 14.5 µM
IC50 (U-87 MG): 15.2 µM
Activity [3]: Active
Activity [4]: Active
Activity [5]: Active
Activity [6]: inactive
Compound: CN(C)c1ccc(/C=C/c2cc(/C=C3\Sc4ccccc4N3CCCN3CCOCC3)c3ccccc3[n+]2C)cc1.[I-]
Activity (Quadruplex DNA [2]): Active
